Experimental data: ChEMBL document CHEMBL1926666, “Synthesis of novel 3-cyclohexylpropanoic acid-derived nitrogen heterocyclic compounds and their evaluation for tuberculostatic activity” (Bioorg Med Chem, 2012)
In brackets after ≈: the same amount, converted by molar mass. Activity calls are given as the source filed them. No cut-off for these calls is given here.

How the values were obtained:
[1] = test system: Mycobacterium tuberculosis; assay: Antituberculosis activity against Mycobacterium tuberculosis H37Rv by twofold serial dilution method; type: functional
Outline: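 Classical two-fold test-tube serial dilution in Youmans' modified Proskauer–Beck liquid medium with 10% bovine serum. Inocula from 14-day cultures. Compounds in ethylene glycol, 10 mg/mL stock, geometric dilutions in medium; 3.1, 6.2, 12.5, 25, 50 and 100 µg/mL evaluated. Incubation at 37 °C. MIC = lowest concentration inhibiting growth relative to a compound-free tube. INH, PZA and RMP served as reference drugs.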

[2] = test system: Skin fibroblast; assay: Stimulation of type 1 collagen output in human skin fibroblasts after at 10 to 100 ug/ml after 72 hrs by ELISA; type: functional
Outline: (§1)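 Neonatal human dermal fibroblasts in high-glucose DMEM with 5% calf serum, 3 × 10³ cells/well, 72 h compound exposure. Conditioned media assayed for type I collagen by sandwich ELISA (affinity-purified antibodies, streptavidin/avidin-HRP, ABTS, 405 nm), quantified against a purified human collagen I standard curve. Expressed as % of untreated control. MAP and bFGF (15 ng/mL) served as positive controls.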

[3] = test system: Brevibacterium linens; assay: Antibacterial activity against Brevibacterium linens ATCC 9174 after 24 hrs by M7-A7 CLSI method; type: functional; conditions: ATCC 9174, 24 h
Outline: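 Compounds dissolved in 100% DMSO at 5 mg/mL, then 1 mg/mL in 10% DMSO; serial dilutions in broth from 100 µg/mL final. B. linens: nutrient broth 24 h at 30 °C, inoculum 1 McFarland, 24 h with compounds. P. acnes: thioglycolate broth 72 h at 33 °C, inoculum 0.5 McFarland, 72 h anaerobic with compounds. MIC = lowest concentration with no visible growth, confirmed by A655.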

[4] = Growth inhibition of human skin fibroblasts at 10 ug/ml after 72 hrs by MTT assay; parameters: species or system Skin fibroblast; conditions: read-out: GI
Outline: (§2)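 Neonatal human dermal fibroblasts in high-glucose DMEM with 5% cosmic calf serum, seeded 3 × 10³ cells/well and exposed to compounds for 72 h. MTT then added for 2.5 h; formazan solubilised in isopropanol and read at 550 nm; signal proportional to cell number.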

[5] = Growth inhibition of human skin fibroblasts at 100 ug/ml after 72 hrs by MTT assay; parameters: species or system Skin fibroblast; conditions: read-out: GI; outline: as §2
[6] = Stimulation of type 1 collagen output in human skin fibroblasts after at 100 ug/ml after 72 hrs by ELISA relative to control; type: functional, Skin fibroblast; outline: as §1

SMILES	MIC [1]	Activity [2]	MIC [3]	inhibition at 72 h, 10 ug/ml [4]	inhibition at 72 h, 100 ug/ml [5]	Activity [6]
S=c1[nH]nc(CCC2CCCCC2)n1-c1ccc(Cl)cc1	50 µg/mL (≈ 155 µM)	inactive	> 100 µg/mL	–	–	–
NNC(=O)c1ccncc1 [ISONIAZID]	0.5 µg/mL (≈ 3.65 µM)	–	–	–	–	–
C=CCNC(=S)NNC(=O)CCC1CCCCC1	50 µg/mL (≈ 186 µM)	inactive	> 100 µg/mL	–	–	–
O=[N+]([O-])c1cc(Cl)cc2[nH]c(CCC3CCCCC3)nc12	12.5 µg/mL (≈ 40.6 µM)	–	> 100 µg/mL	0%	18%	166%
NC(=O)c1cnccn1 [PYRAZINAMIDE]	25 µg/mL (≈ 203 µM)	–	–	–	–	–
S=c1[nH]nc(CCC2CCCCC2)n1C1CCCCC1	50 µg/mL (≈ 170 µM)	inactive	> 100 µg/mL	–	–	–
C=CCn1c(CCC2CCCCC2)n[nH]c1=S	50 µg/mL (≈ 199 µM)	inactive	> 100 µg/mL	–	–	–
Cn1c(CCC2CCCCC2)n[nH]c1=S	50 µg/mL (≈ 222 µM)	inactive	> 100 µg/mL	–	–	–
O=C(CCC1CCCCC1)NN=C1SCCS1	50 µg/mL (≈ 184 µM)	inactive	> 100 µg/mL	–	–	–
O=C(CCC1CCCCC1)NNC(=S)NC1CCCCC1	50 µg/mL (≈ 161 µM)	inactive	> 100 µg/mL	–	–	–
CSC(=S)NNC(=O)CCC1CCCCC1	50 µg/mL (≈ 192 µM)	inactive	> 100 µg/mL	–	–	–
S=c1[nH]nc(CCC2CCCCC2)o1	25 µg/mL (≈ 118 µM)	inactive	> 100 µg/mL	–	–	–
Brc1cnc2[nH]c(CCC3CCCCC3)nc2c1	6.5 µg/mL (≈ 21.1 µM)	inactive	> 100 µg/mL	17%	100%	–
CSC(=NNC(=O)CCC1CCCCC1)SC	50 µg/mL (≈ 182 µM)	inactive	> 100 µg/mL	–	–	–
c1ccc2c(c1)ccc1nc(CCC3CCCCC3)[nH]c12	1.5 µg/mL (≈ 5.39 µM)	inactive	> 100 µg/mL	16%	74%	–
S=c1[nH]nc(CCC2CCCCC2)[nH]1	50 µg/mL (≈ 237 µM)	inactive	> 100 µg/mL	–	–	–
CO[C@H]1/C=C/O[C@@]2(C)Oc3c(C)c(O)c4c(O)c(c(/C=N/N5CCN(C)CC5)c(O)c4c3C2=O)NC(=O)/C(C)=C\C=C\[C@H](C)[C@H](O)[C@@H](C)[C@@H](O)[C@@H](C)[C@H](OC(C)=O)[C@@H]1C [RIFAMPIN]	1.2 µg/mL (≈ 1.46 µM)	–	–	–	–	–
c1ccc2nc3cc4[nH]c(CCC5CCCCC5)nc4cc3nc2c1	3.1 µg/mL (≈ 9.38 µM)	inactive	> 100 µg/mL	0%	11%	–
CNC(=S)NNC(=O)CCC1CCCCC1	50 µg/mL (≈ 205 µM)	inactive	> 100 µg/mL	–	–	–
c1cnc2[nH]c(CCC3CCCCC3)nc2c1	25 µg/mL (≈ 109 µM)	inactive	> 100 µg/mL	0%	41%	–
O=C(CCC1CCCCC1)NNC(=S)Nc1ccc(Cl)cc1	50 µg/mL (≈ 147 µM)	inactive	> 100 µg/mL	–	–	–
CC1(C)CNc2nnc(CCC3CCCCC3)n2C1	50 µg/mL (≈ 191 µM)	inactive	> 100 µg/mL	–	–	–
Cl.Cl.c1cc2nc(CCC3CCCCC3)[nH]c2cn1	25 µg/mL	inactive	> 100 µg/mL	0%	0%	–
